The source of these data is ChEMBL document CHEMBL1143425, “Paradoxical growth effect of caspofungin observed on biofilms and planktonic cells of five different Candida species” (2007).

Experiment [1] has as its system Candida parapsilosis. In words: Antimicrobial activity against Candida parapsilosis BR-A25 grown as planktonic cell after 48 hrs by XTT reduction assay. It counts as functional. To be noted: Lodderomyces parapsilosis. The method, boiled down: (§1)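 Planktonic broth microdilution followed CLSI M27-A2, with caspofungin dissolved in water. After 48 h, XTT-menadione was added to the wells and plates were kept 1 h at 35°C in the dark. Plates were then centrifuged and supernatant A490 was read. MIC was the lowest concentration giving a 50% decrease in metabolic activity versus drug-free control. Paradoxical growth was defined as ≥20% of control activity above the MIC.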
On the technique in general: Formazan colour is commonly taken as a measure of viable cells.

In experiment [2] the test system is Candida tropicalis. In words: Effect on morphology in Candida tropicalis grown as planktonic cells assessed as rounding and clumping at 8 ug/ml after 48 hrs. It counts as functional, organism-based. An outline of the steps:
(§2)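 Clinical isolates were tested by CLSI M27-A2 broth microdilution with caspofungin dissolved in sterile water. After 48 h incubation, cells were taken from drug-containing and drug-free control wells. They were examined by light microscopy at ×400 for hyphae or pseudohyphae, rounding or clumping, and enlarged globose cells.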

For experiment [3], the system named is Candida albicans. In words: Antimicrobial activity against Candida albicans BR-A1 grown as planktonic cell assessed as paradoxical growth after 48 hrs by XTT reduction assay. It counts as functional, organism-based. An outline of the steps:
(§3)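 Planktonic cells were tested by CLSI M27-A2 broth microdilution with caspofungin in water, incubated 48 h. XTT-menadione was added to each well, plates were held 1 h at 35°C in the dark and centrifuged, and supernatant absorbance was read at 490 nm. MIC was defined as 50% decrease in metabolic activity versus drug-free control. PG was defined as ≥20% of control activity at concentrations above MIC.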

The subject of experiment [4] is Candida orthopsilosis. Description: Antimicrobial activity against Candida orthopsilosis BR-A37 grown as biofilm assessed as concentration producing paradoxical growth after 48 hrs by XTT reduction assay. Type of experiment: functional. The method, boiled down:
(§4)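 Sabouraud-grown cells were shaken overnight (18 h, 120 rpm, 35°C) in RPMI 1640 with MOPS at pH 7.0, then washed and set at ~1 × 10^7 cells/ml. Attachment lasted 1.5 h at 37°C, and growth ran 24 h before challenge. Caspofungin was added in RPMI at 2–1,024 μg/ml (10 doublings) for 48 h at 35°C with shaking. XTT-menadione was read at 490 nm after 1 h at 35°C in the dark, with blank wells subtracted. MIC was taken as 50% reduction versus drug-free wells, and PG as >50% of control above MIC. Assays were run in duplicate.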

Experiment [5] concerns Candida orthopsilosis. Description: Antimicrobial activity against Candida orthopsilosis BR-A36 grown as biofilm assessed as concentration producing paradoxical growth after 48 hrs by XTT reduction assay. Type of experiment: functional. An outline of the steps: as §4
Experiment [6] relates to Candida orthopsilosis. Description: Antimicrobial activity against Candida orthopsilosis BR-A39 grown as biofilm assessed as concentration producing paradoxical growth after 48 hrs by XTT reduction assay. Type of experiment: functional. The method, boiled down:
as §4

Experiment [7] relates to Candida albicans. In words: Effect on morphology in Candida albicans grown as planktonic cells assessed as rounding and clumping at 16 ug/ml after 48 hrs. It counts as functional, organism-based. An outline of the steps: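 Cells were taken from caspofungin-containing and drug-free wells of the planktonic broth microdilution test after 48 h. They were examined by light microscopy at ×400.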

The test system of experiment [8] is Candida parapsilosis. In words: Antimicrobial activity against Candida parapsilosis BR-A26 grown as planktonic cell after 48 hrs by XTT reduction assay. It counts as functional. To be noted: Lodderomyces parapsilosis. The method, boiled down: as §1
Experiment [9] deals with Candida tropicalis. In words: Antimicrobial activity against Candida tropicalis BR-A9 grown as planktonic cell assessed as concentration producing paradoxical growth after 48 hrs by XTT reduction assay. Type of experiment: functional. An outline of the steps: (§5)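 Planktonic broth microdilution followed CLSI M27-A2, with caspofungin dissolved in water. After 48 h, XTT-menadione was added to each well and plates were incubated 1 h at 35°C in the dark. Cells were pelleted by centrifugation and the supernatant was read at 490 nm. MIC was the lowest concentration giving a 50% drop in metabolic activity versus the drug-free control. PG was ≥20% of drug-free activity above the MIC.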

The subject of experiment [10] is Candida parapsilosis. In words: Antimicrobial activity against Candida parapsilosis BR-A28 grown as biofilm assessed as concentration producing paradoxical growth after 48 hrs by XTT reduction assay. It counts as functional. The method, boiled down:
(§6)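 Clinical isolates were grown overnight (18 h, 35°C, 120 rpm) in RPMI 1640 with MOPS, pH 7.0, then washed and set to ~1 × 10^7 cells/ml. Cells attached for 1.5 h at 37°C, 75 rpm, then biofilms grew 24 h. Caspofungin was given as doubling dilutions of 2–1,024 μg/ml for 48 h at 35°C, 75 rpm. Read-out was XTT-menadione in PBS, 1 h at 35°C in the dark, A490, cell-free blank subtracted. MIC was a 50% drop in activity versus drug-free; PG was >50% of control above MIC. Run in duplicate.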

Experiment [11] has as its system Candida metapsilosis. Description: Antimicrobial activity against Candida metapsilosis BR-A41 grown as planktonic cell assessed as paradoxical growth after 48 hrs by XTT reduction assay. Type of experiment: functional, organism-based. An outline of the steps: as §3
Experiment [12] deals with Candida metapsilosis. Description: Antimicrobial activity against Candida metapsilosis BR-A44 grown as biofilm assessed as concentration producing paradoxical growth after 48 hrs by XTT reduction assay. It counts as functional. An outline of the steps:
as §4

Experiment [13] concerns Candida parapsilosis. In words: Antimicrobial activity against Candida parapsilosis BR-A27 grown as biofilm assessed as paradoxical growth after 48 hrs by XTT reduction assay. It counts as functional, organism-based. The method, boiled down: as §6
For experiment [14], the system named is Candida metapsilosis. In words: Effect on morphology in Candida metapsilosis grown as biofilm assessed as rounding and clumping at 16 ug/ml after 48 hrs. It counts as functional, organism-based. An outline of the steps:
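Biofilms formed in RPMI 1640 wells were exposed to caspofungin for 48 h and compared with drug-free control wells. Wells were examined in the plate under an inverted light microscope at ×200 and photographed.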

Experiment [15] relates to Candida tropicalis. In words: Antimicrobial activity against Candida tropicalis BR-A24 grown as biofilm after 48 hrs by XTT reduction assay. It counts as functional. The method, boiled down: (§7)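 Isolates were grown on Sabouraud agar (30°C, 24 h), then overnight in RPMI 1640 with MOPS, pH 7.0, at 35°C with shaking. Cells were washed and set to ~1 × 10^7 cells/ml, attached 1.5 h at 37°C, and grown 24 h. Biofilms were then exposed to caspofungin in 10 twofold dilutions (2–1,024 μg/ml) for 48 h at 35°C with shaking. Read-out was XTT-menadione, 1 h, 35°C, dark, A490, cell-free blank subtracted. MIC was the 50% drop in activity versus drug-free control. Tested in duplicate.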

The subject of experiment [16] is Candida parapsilosis. In words: Antimicrobial activity against Candida parapsilosis BR-A26 grown as biofilm after 48 hrs by XTT reduction assay. It counts as functional. To be noted: Lodderomyces parapsilosis. The method, boiled down:
as §6

For experiment [17], the system named is Candida orthopsilosis. Description: Antimicrobial activity against Candida orthopsilosis BR-A33 grown as biofilm after 48 hrs by XTT reduction assay. Type of experiment: functional. The settings on record: Lodderomyces orthopsilosis. The method, boiled down:
as §7

The subject of experiment [18] is Candida parapsilosis. Description: Antimicrobial activity against Candida parapsilosis BR-A28 grown as planktonic cell assessed as paradoxical growth after 48 hrs by XTT reduction assay. Type of experiment: functional, organism-based. An outline of the steps:
as §5

In experiment [19] the test system is Candida parapsilosis. Description: Antimicrobial activity against Candida parapsilosis 22019 grown as biofilm after 48 hrs by XTT reduction assay. Type of experiment: functional. To be noted: Lodderomyces parapsilosis, 22019, 48 h. The method, boiled down:
as §7

The subject of experiment [20] is Candida tropicalis. Description: Effect on morphology in Candida tropicalis grown as planktonic cells assessed as inhibition of hyphae and pseudohyphae at 8 ug/ml after 48 hrs. It counts as functional, organism-based. An outline of the steps: as §2
The test system of experiment [21] is Candida parapsilosis. In words: Antimicrobial activity against Candida parapsilosis BR-A29 grown as planktonic cell after 48 hrs by XTT reduction assay. Type of experiment: functional. The settings on record: Lodderomyces parapsilosis. An outline of the steps: as §1
Experiment [22] relates to Candida orthopsilosis. In words: Antimicrobial activity against Candida orthopsilosis BR-A37 grown as planktonic cell after 48 hrs by XTT reduction assay. The settings on record: Lodderomyces orthopsilosis. Type of experiment: functional. An outline of the steps: as §1
For experiment [23], the system named is Candida metapsilosis. Description: Antimicrobial activity against Candida metapsilosis BR-A44 grown as planktonic cell assessed as paradoxical growth after 48 hrs by XTT reduction assay. It counts as functional, organism-based. The method, boiled down: as §3
Experiment [24] has as its system Candida metapsilosis. In words: Antimicrobial activity against Candida metapsilosis BR-A41 grown as planktonic cell after 48 hrs by XTT reduction assay. To be noted: Lodderomyces metapsilosis. Type of experiment: functional. The method, boiled down:
as §3

Structures are written as SMILES. Converted amounts (≈) assume the structure as drawn. The source made the active and inactive calls.

As for `CC[C@H](C)C[C@H](C)CCCCCCCCC(=O)N[C@H]1C[C@@H](O)[C@@H](NCCN)NC(=O)[C@@H]2[C@@H](O)CCN2C(=O)[C@H]([C@H](O)CCN)NC(=O)[C@H]([C@H](O)[C@@H](O)c2ccc(O)cc2)NC(=O)[C@@H]2C[C@@H](O)CN2C(=O)[C@H]([C@@H](C)O)NC1=O` [CASPOFUNGIN], the MIC worked out at 2 µg/mL (≈ 1.83 µM) in the experiment with Candida parapsilosis [1]; 2 µg/mL (≈ 1.83 µM) against Candida parapsilosis [8]; 2 µg/mL (≈ 1.83 µM) in the experiment with Candida tropicalis [15]; 256 µg/mL (≈ 234 µM) with Candida parapsilosis [16]; 2 µg/mL (≈ 1.83 µM) against Candida orthopsilosis [17]; 2 µg/mL (≈ 1.83 µM) in the experiment with Candida parapsilosis [19]. For the same molecule, the MIC in the experiment on Candida parapsilosis [21], with Candida orthopsilosis [22] and against Candida metapsilosis [24] was 2 µg/mL (≈ 1.83 µM) throughout. Further, the outcome with Candida tropicalis [2], in the experiment with Candida albicans [3], in the experiment on Candida albicans [7], with Candida parapsilosis [13], in the experiment on Candida metapsilosis [14] and in the experiment with Candida tropicalis [20] was Active. Besides, the Activity in the experiment with Candida orthopsilosis [4] was determined as 32 µg/mL; in the experiment with Candida orthopsilosis [5], 16 µg/mL; in the experiment with Candida orthopsilosis [6] it was 32 µg/mL; in the experiment on Candida tropicalis [9], 8 µg/mL; in the experiment on Candida parapsilosis [10], 16 µg/mL; in the experiment with Candida metapsilosis [12] it was 16 µg/mL. The outcome with Candida metapsilosis [11], with Candida parapsilosis [18] and in the experiment on Candida metapsilosis [23] was inactive.
